Reference: ChEMBL document CHEMBL1135736, “Synthesis and biological evaluation of a new furo[2,3-h]quinolin-2(1H)-one” (J Med Chem, 2002)

Columns and labels:
[1] = Antiproliferative effect on clonal growth of mammalian cells upon UVA irradiation.; assay type: functional; conditions: light or radiation study, read-out: ID50
Procedure, shortened: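 CHO cells, clonal growth (colony-forming) inhibition. Cells given graded UVA doses in the presence of 2 µM drug. Reported ID50 is the UVA dose (kJ m-2) producing 50% inhibition, derived by probit analysis over several experiments.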

Mus musculus [2] = species on record: Mus musculus; test: Percent mortality observed when 0.3x10E-6 viable cells were injected and challenge performed 15 days after injection of photoinactivated cells; assay type: organism-based; conditions: in vivo, 360 h
Procedure, shortened: (§1)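 Mice, groups of 10, primed by ip injection of 5 × 10^6 Ehrlich cells. Before injection, these cells were photoinactivated with UVA light (2.7 kJ m-2) in the presence of 2 μM drug. Viable untreated Ehrlich cells were given later as the tumor challenge, at varying cell numbers and times after priming. Mortality (%) and mean survival time (days) were recorded.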

Mus musculus [3] = species on record: Mus musculus; test: Percent mortality observed when 0.3x10E-6 viable cells were injected and challenge performed 21 days after injection of photoinactivated cells; assay type: organism-based; conditions: in vivo, 504 h; procedure, shortened: as §1
Mus musculus [4] = species on record: Mus musculus; test: Mean survival time when 0.3x10E-6 viable cells were injected and challenge performed 15 days after injection of photoinactivated cells; assay type: ADME, organism-based; conditions: in vivo, 360 h; procedure, shortened: as §1
Mus musculus [5] = species on record: Mus musculus; test: Percent mortality observed when 1x10E-6 viable cells were injected and challenge performed 21 days after injection of photoinactivated cells; assay type: ADME, organism-based; conditions: in vivo, 504 h; procedure, shortened: as §1
Mus musculus [6] = species on record: Mus musculus; test: Mean survival time when 4x10E-6 viable cells were injected and challenge performed 21 days after injection of photoinactivated cells; assay type: ADME, organism-based; conditions: in vivo, 504 h; procedure, shortened: as §1
Mus musculus [7] = species on record: Mus musculus; test: Mean survival time when 1x10E-6 viable cells were injected and challenge performed 21 days after injection of photoinactivated cells; assay type: ADME, organism-based; conditions: in vivo, 504 h; procedure, shortened: as §1
[8] = Antiproliferative effect on DNA synthesis of mammalian cells upon UVA irradiation.; assay type: functional; conditions: light or radiation study, read-out: ID50
Procedure, shortened: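 Ehrlich cells, DNA synthesis inhibition. Cells held with 2 µM drug and exposed to graded UVA doses. ID50 is the UVA dose (kJ m-2) giving 50% inhibition, calculated by probit analysis, pooled from several experiments.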

Mus musculus [9] = species on record: Mus musculus; test: Percent mortality observed when 4x10E-6 viable cells were injected and challenge performed 21 days after injection of photoinactivated cells; assay type: ADME, organism-based; conditions: in vivo, 504 h; procedure, shortened: as §1
Mus musculus [10] = species on record: Mus musculus; test: Percent mortality observed when 0.3x10E-6 viable cells were injected and challenge performed 8 days after injection of photoinactivated cells; assay type: ADME, organism-based; conditions: in vivo, 192 h; procedure, shortened: as §1
Mus musculus [11] = species on record: Mus musculus; test: Mean survival time when 0.3x10E-6 viable cells were injected and challenge performed 21 days after injection of photoinactivated cells; assay type: ADME, organism-based; conditions: in vivo, 504 h; procedure, shortened: as §1
Mus musculus [12] = species on record: Mus musculus; test: Mean survival time when 0.3x10E-6 viable cells were injected and challenge performed 8 days after injection of photoinactivated cells; assay type: ADME, organism-based; conditions: in vivo, 192 h; procedure, shortened: as §1

Row | SMILES | IC50 [1] [kJ m-2] | Mortality (Mus musculus [2]) [%] | Mortality (Mus musculus [3]) [%] | Mean survival time (Mus musculus [4]) [days] | Mortality (Mus musculus [5]) [%] | Mean survival time (Mus musculus [6]) [days] | Mean survival time (Mus musculus [7]) [days] | IC50 [8] [kJ m-2] | Mortality (Mus musculus [9]) [%] | Mortality (Mus musculus [10]) [%] | Mean survival time (Mus musculus [11]) [days] | Mean survival time (Mus musculus [12]) [days]
1 | Cc1cc2c(o1)c(C)cc1c(CO)cc(=O)n(C)c12 | 0.02 | 35 | 0 | 25 | 30 | 15.8 | 10.6 | 0.65 | 100 | 70 | > 60 | 21.3
2 | COc1c2occc2cc2ccc(=O)oc12 [METHOXSALEN] | 0.84 |  |  |  |  |  |  | 36.6 |  |  |  | 
